Results from PubChem BioAssay AID1235 (PCMD, 2008).
Hit rate of the full screen: of about 62,000 compounds, about 50 (0.08%) were called active.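 The calls were made as follows: active = inhibition above 30% in each of the two pooled mixtures holding the compound, so the lower value exceeds 30%; inactive = the rest.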 The sample as a whole holds a higher share of actives than the screen did.

Test: alternative complement pathway inhibitors, primary screen, biochemical, ELISA, human serum, orthogonally pooled compounds (AID 1235);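 also: 0% = serum in Mg-EGTA without compound and 100% = EDTA serum blank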
Conditions: LPS-coated ELISA, C3 deposition, tested in compound mixtures, at 5 µM, active compounds read high
Method in brief: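 Test system – human serum alternative complement pathway, C3 deposition on LPS-coated wells · Buffer or medium – diluted human serum in Mg2+-EGTA GVB++ · Compound dosing – 5 µM each compound, pools of ten, 50 µM per pool · Schedule – 1 h serum-compound exposure at 37 °C · Measured by – Anti-C3 ELISA, OD 450 nm · Read-out basis – percent inhibition of C3 deposition onto LPS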

inhibition, inactive:
CCC1SC2=NCCN2C1(O)c1ccc(Cl)cc1 (stereo not given) -4.64%
Cc1cc(=O)n2nc(N3CCCC3C(=O)NCCCN3CC(C)CC(C)C3)sc2n1 (stereo not given) 20.4%
Cc1ccc(-c2nc(CS(=O)CC(=O)NC3CCCC3)c(C)o2)cc1 (stereo not given) 10.5%
Cc1c(C(=O)N2CCCc3ccccc32)sc2nc(-c3ccccc3)cn12 16%
CCCCCCn1c(CN2CCCC(C)C2)nc2c1c(=O)n(C)c(=O)n2C (stereo not given) 8.35%
COC(=O)C(C)n1cnc2c(nnn2-c2cccc(Cl)c2)c1=O (stereo not given) 7.95%
Cc1ccsc1C(C(=O)NC1CCCCC1)N(C(=O)Cc1cccs1)C1CC1 (stereo not given) -3.39%
Cc1nn(Cc2ccc(Cl)c(Cl)c2)c(C)c1NC(=O)c1cc(C2CC2)on1 14.3%
CNC(=O)CSc1nnc(CCc2ccccc2)n1-c1ccccc1 5.29%
O=C(OCc1cc2ccccc2[nH]c1=O)c1cccnc1 1.83%
Cc1nn(-c2ccccc2)c2c1C(=O)NC(=O)C(C)(C)C2 5.83%
Cc1noc(C)c1CSc1nnc2ccc3ccccc3n12 9.95%
CCOc1cc2c(cc1OCC)C(C(=O)O)C(c1ccc(OC)c(O)c1)N(C)C2=O (stereo not given) 16.6%
CSc1nnc2c(n1)OC(c1cn(C)c3ccccc13)N(C(C)=O)c1ccccc1-2 (stereo not given) 12.4%
Cc1cccc(N=C2NC(=O)CS2)c1C 4.01%
CCOC(=O)c1cc2sccc2n1Cc1ccc(C#N)cc1 8.71%
O=C(CSc1nc2ccccc2[nH]1)c1cccs1 12.6%
Cc1nc2ncnn2c(C)c1CCC(=O)N1CCN(C(=O)c2ccco2)CC1 1.46%
Cc1ccc(C)c(N2CCN(S(=O)(=O)c3ccc4c(c3)oc(=O)n4C)CC2)c1 3.29%
O=S(=O)(c1ccc(Sc2nnc3ccccn23)nc1)N1CCOCC1 -7.45%
Cc1c(C(=O)N2CC(C)OC(C)C2)sc2nc(-c3ccccc3)cn12 (stereo not given) 11%
CCOC(=O)c1[nH]c2ccc(C)cc2c1N=C(C)N(C)C 10.8%
CCc1nnc(NC(=O)CSc2nnc(-c3ccncc3)n2Cc2ccccc2)s1 6.79%
O=C(O)C1CC(=O)N(Cc2cccnc2)C1 (stereo not given) 15.1%
COc1ccc(OC)c(S(=O)(=O)Nc2ccccc2F)c1 6.16%
CCN(CC)S(=O)(=O)c1ccc2nc(CSc3nnnn3-c3ccc(O)cc3)[nH]c2c1 -3.47%
CCn1ncc(C2=NOC(C(=O)Nc3ccccc3C(=O)OC)C2)c1C (stereo not given) 12.4%
CCCN1CC=C2C(C#N)=C(N)C(C#N)(C#N)C(c3cc(OC)ccc3OC)C2C1 (stereo not given) -5.21%
COc1ccc(CCNC(=O)CCn2c(=O)oc3ccccc32)cc1OC 6.83%
N#C/C=C\Oc1ccc(Cl)cc1N -1.31%
COc1ccc(OC)c(NC(=O)CC(Cc2ccccc2OC)C(=O)O)c1 (stereo not given) 6.63%
COc1ccccc1CNC(=O)C1CCN(c2nc3ccccc3o2)CC1 -3.35%
Cc1ccc(-c2csc3nnc(SCC(=O)NCc4ccco4)n23)cc1 2.88%
CCC1C(C#N)=C(SC)NC2=C1C(=O)CC(C)(C)C2 (stereo not given) 29.5%
O=C(Cn1nc(Cc2cccnc2)c2ccccc2c1=O)NCC1COc2ccccc2O1 (stereo not given) 15.7%
CCCCCn1c(SCCC(C)C)nc2c1c(=O)[nH]c(=O)n2C 4.81%
COC(=O)c1ccccc1NC(=O)CSc1ccccn1 -0.725%
Cc1csc(NC(=O)C2CCCN2C(=O)OCC(C)C)n1 (stereo not given) -7.74%
FC(F)(F)c1cccc(Nc2ncnc3ccccc23)c1 13.9%
O=C(CSc1nnc(-c2cccs2)n1-c1ccccc1)N1CCN(C(=O)c2ccco2)CC1 13.8%
CC1(C)C(=O)C2(CCCCC2)C(=O)OC1c1cccs1 (stereo not given) 15.8%
COc1ccc(N(Cc2cc3cc(OC)ccc3[nH]c2=O)S(C)(=O)=O)cc1 -2.02%
COc1ccccc1CNCc1cccs1 -3.09%
CC12CCC(C(=O)N3CCN(c4ncccn4)CC3)(c3nc4ccccc4nc31)C2(C)C (stereo not given) 20.7%
CCNS(=O)(=O)c1ccc(NC(=O)Nc2cccc(OC)c2)cc1 27.3%
